The entries come from a sample that favours hits as a whole.
IDH1 R132H inh: inhibitors of IDH1 R132H reductase, primary screen, biochemical, plate reader, single point; Isocitrate dehydrogenase [NADP] cytoplasmic (Homo sapiens), O75874; diaphorase/resazurin fluorescence, 60 min; inhibition, % at 10 µM; 70,000 compounds, 0.18% hits; in the data active = inhibition above about 34%; inconclusive = no clear call, values can overlap the other calls; inactive = below about 11%;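 note: 0% = DMSO and 100% = no enzyme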
T cruzi growth-1: T. cruzi intracellular proliferation inhibitors, primary screen, cell-based, beta-gal Tulahuen parasites, NIH3T3 host, luminescence | inhibition, % at 8.34 µM | 77,000 compounds, 5.9% hits | T. cruzi beta-gal in NIH3T3, GalScreen luminescence, 90 h;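 active = mean inhibition above about 93%, with at least 55% of replicates each passing it, limit read from the data, passing the limit was not always enough; inconclusive = only one of those two conditions holds; inactive = neither condition holds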
KDM4C inh: inhibitors of GASC-1 (KDM4C) histone demethylase, primary screen, biochemical, single concentration HTS | Lysine-specific demethylase 4C (Homo sapiens), Q9H3R0 | GST-KDM4C 2-372, H3K9me3 peptide, LANCE TR-FRET | inhibition, % at 12.5 µM | 96,000 compounds, 0.15% hits | AID 720574, 2013;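 active = mean replicate inhibition above about 25%, with at least 55% of replicates also reaching it, limit read from the data, passing the limit was not always enough; inconclusive = only one of those two conditions met; inactive = neither condition met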
Target sequence (Q9H3R0 2-372 limits assumed): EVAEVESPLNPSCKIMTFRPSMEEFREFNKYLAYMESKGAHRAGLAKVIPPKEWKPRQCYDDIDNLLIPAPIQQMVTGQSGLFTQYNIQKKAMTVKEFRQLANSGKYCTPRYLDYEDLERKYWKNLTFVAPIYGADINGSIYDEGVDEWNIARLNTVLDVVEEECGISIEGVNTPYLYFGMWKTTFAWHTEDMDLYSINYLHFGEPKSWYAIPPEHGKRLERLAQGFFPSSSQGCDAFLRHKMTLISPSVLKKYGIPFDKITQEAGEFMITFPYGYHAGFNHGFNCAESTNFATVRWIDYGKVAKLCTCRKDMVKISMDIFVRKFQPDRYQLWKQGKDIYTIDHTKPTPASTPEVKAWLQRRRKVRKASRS
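Material: GST-tagged GASC-1 (JMJD2C) catalytic fragment, aa 2-372 / Quantity: enzyme final amount 10 nM / Medium: HEPES buffer, pH 7.5, plus ascorbate / Doses: one test concentration per compound / Incubation: 30 min reaction, 60 min detection, RT / Measured by: LANCE TR-FRET / Read-out: inhibition from TR-FRET ratio decrease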
T cruzi growth-2: T. cruzi intracellular proliferation inhibitors, confirmation, cell-based, NIH3T3 host, beta-gal parasite, luminescence, cherry-pick; shares compounds with T cruzi growth-1; AID 651739, 2012; T. cruzi beta-gal in NIH3T3, GalScreen luminescence, 90 h; inhibition, % at 8.35 µM; 5,600 compounds, 72% hits;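 active = mean replicate inhibition above about 95% and at least 55% of replicates individually reaching it, limit read from the data; inconclusive = only one of the two criteria is met; inactive = neither criterion is met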
T cruzi growth-3: inhibitors of intracellular T. cruzi replication, confirmation, NIH3T3 host cells, beta-gal parasites, cherry-pick, set 2; shares compounds with T cruzi growth-1; T. cruzi beta-gal in NIH3T3, GalScreen luminescence, 90 h; inhibition, % at 2.09 µM; 5,600 compounds, 21% hits; AID 651740, 2012;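 active = mean inhibition above about 95%, with at least 55% of replicates also reaching it, limit read from the data; inconclusive = meets just one of the two conditions; inactive = meets neither condition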;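 note: plate controls were neutral control median for no effect and positive control median for full effect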
NIH3T3 tox: cytotoxicity in mouse NIH/3T3 fibroblasts, confirmation, cytotoxicity control for T. cruzi proliferation inhibitor project, cell-based, cherry-pick, single point | shares compounds with T cruzi growth-1 | NIH/3T3 viability, CellTiter-Glo ATP luminescence, 90 h | cytotoxicity (signal decrease), % at 8.35 µM | 5,600 compounds, 14% hits;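 active = mean signal decrease across replicates above about 35% based on untreated-well scatter, with enough replicates individually passing, limit read from the data; inconclusive = no rule stated though some were filed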;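 note: 0% = median of neutral control wells and 100% = median of positive control wells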
3T3 cytotox 2: NIH/3T3 fibroblast cytotoxicity, confirmation, cytotoxicity control, cell-based, cherry-pick, single point, set 2 | shares compounds with T cruzi growth-1 | NIH/3T3 viability, CellTiter-Glo ATP luminescence, 90 h | inhibition, % at 24.9 µM | 5,600 compounds, 56% hits;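 active = mean loss of cell viability signal at or above a set limit, and enough replicates individually reaching it; inconclusive = meets only the mean limit or only the replicate share; inactive = meets neither condition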;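 note: 0% = median of neutral control wells and 100% = median of positive control wells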
An asterisk follows results filed as active; ? = inconclusive; nt = no result shown.

SMILES	IDH1 R132H inh	T cruzi growth-1	KDM4C inh	T cruzi growth-2	T cruzi growth-3	NIH3T3 tox	3T3 cytotox 2
COc1cccc(NC(=O)N(C)C[C@@H]2Oc3ncc(C#Cc4cccnc4)cc3C(=O)N([C@@H](C)CO)C[C@@H]2C)c1	nt	39	-1	nt	nt	nt	nt
CC(C)NC(=O)N(C)C[C@H]1Oc2cc(C#Cc3ccc(F)cc3)ccc2S(=O)(=O)N([C@@H](C)CO)C[C@@H]1C	7	84	-3	nt	nt	nt	nt
COc1cccc(-c2ccc([C@@H]3[C@@H](CO)N4CCCCN(S(=O)(=O)c5cccs5)C[C@@H]34)cc2)c1	nt	97*	-2	60	-3	21	25*
O=C(NCC[C@@H]1CC[C@H](NC(=O)c2ccncc2)[C@H](CO)O1)Nc1ccc(Cl)cc1	0	101*	-2	97*	41	-3	-6
C[C@H](CO)N1C[C@H](C)[C@@H](CN(C)Cc2ccc(Cl)c(Cl)c2)Oc2c(NC(=O)Nc3ccc4c(c3)OCO4)cccc2C1=O	7	85	0	nt	nt	nt	nt
N#C[C@H]1[C@H](c2ccc(C3=CCCCC3)cc2)[C@@H](CO)N1S(=O)(=O)c1ccccc1	nt	86	0	nt	nt	nt	nt
C[C@@H]1CN([C@H](C)CO)S(=O)(=O)c2ccc(/C=C/c3ccccc3)cc2O[C@H]1CN(C)Cc1cncnc1	-2	107*	-3	98*	85	59*	65*
C[C@H]1CN([C@@H](C)CO)S(=O)(=O)c2ccc(/C=C/c3ccccc3)cc2O[C@@H]1CN(C)C(=O)c1ccc2c(c1)OCO2	3	118*	-2	104*	61	30	38*
O=C(NC1CCCC1)N1CCCCN2[C@H](C1)[C@H](c1ccc(/C=C/c3ccccc3)cc1)[C@@H]2CO	nt	104*	-2	104*	78	3	105*
C[C@@H]1CN([C@H](C)CO)C(=O)Cc2cc(NC(=O)c3ccncc3)ccc2O[C@@H]1CN(C)S(=O)(=O)c1ccccc1	-2	nt	-2	nt	nt	nt	nt
Cc1noc(C)c1S(=O)(=O)N(C)C[C@H]1OCCCC[C@H](C)Oc2ccc(NC(=O)Nc3ccc4c(c3)OCO4)cc2C(=O)N([C@@H](C)CO)C[C@@H]1C	1	?	-1	106*	4	0	-3
O=C(C[C@@H]1C[C@@H]2c3cc(NS(=O)(=O)c4ccc(F)cc4)ccc3O[C@@H]2[C@@H](CO)O1)N1CCCCC1	0	nt	-1	nt	nt	nt	nt
C[C@H]1CCCCO[C@H](CN(C)S(=O)(=O)c2ccc(Cl)cc2)[C@@H](C)CN([C@@H](C)CO)C(=O)c2cc(NC(=O)Nc3ccc(C(F)(F)F)cc3)ccc2O1	0	75	-5	nt	nt	nt	nt
N#Cc1ccccc1CSc1nnc(-c2ccc([N+](=O)[O-])cc2)n1-c1ccccc1	0	nt	nt	nt	nt	nt	nt
CCCC#Cc1ccc([C@H]2[C@@H](CO)N3CCCCN(C(=O)NC4CCCC4)C[C@H]23)cc1	nt	?	0	106*	81	44*	103*
O=C(C1CC1)N1CCCCN2[C@H](CO)[C@H](c3ccc(-c4cccc(F)c4)cc3)[C@@H]2C1	nt	?	0	105*	33	25	?
CC(C)c1ccc(NC(=O)CN(C)S(=O)(=O)c2ccc3ccccc3c2)cc1	0	nt	nt	nt	nt	nt	nt
CCCC[C@@H](O)c1cc(OC)cc(=O)o1	1	nt	nt	nt	nt	nt	nt
Cc1ccc(-n2c(SCC(=O)NCC3CCCO3)nc3sc(C)c(C)c3c2=O)cc1C (stereo not given)	-1	nt	nt	nt	nt	nt	nt
COc1cc(/C=C/C(=O)OC2C(COC(=O)c3cc(OC)c(OC)c(OC)c3)OC(OC3(CO)OC(CO)C(O)C3O)C(O)C2O)cc(OC)c1OC (stereo not given)	0	nt	nt	nt	nt	nt	nt
CC(C)CC#Cc1cnc2c(c1)C(=O)N([C@@H](C)CO)C[C@@H](C)[C@@H](CN(C)C(=O)C1CCCCC1)O2	0	48	0	nt	nt	nt	nt
C/C=C/c1ccc2c(c1)O[C@H](CN(C)C(=O)Nc1ccc(F)cc1)[C@H](C)CN([C@H](C)CO)S2(=O)=O	0	65	-2	nt	nt	nt	nt
C[C@@H]1CCCCO[C@H](CN(C)C(=O)Cc2ccccc2)[C@@H](C)CN([C@@H](C)CO)C(=O)c2cc(NC(=O)Nc3ccc4c(c3)OCO4)ccc2O1	nt	?	-1	109*	30	-8	-3
C[C@H](CO)N1C[C@H](C)[C@H](CN(C)C(=O)C2CCCCC2)OCCCC[C@H](C)Oc2ccc(NS(=O)(=O)c3ccc(Cl)cc3)cc2C1=O	nt	94	-1	nt	nt	nt	nt
COc1ccccc1C#Cc1ccc([C@H]2[C@H]3CN(S(C)(=O)=O)CCCCN3[C@H]2CO)cc1	nt	75	1	nt	nt	nt	nt
SMILES	IDH1 R132H inh	T cruzi growth-1	KDM4C inh	T cruzi growth-2	T cruzi growth-3	NIH3T3 tox	3T3 cytotox 2
C[C@@H]1CCCCO[C@H](CN(C)S(=O)(=O)c2cn(C)cn2)[C@@H](C)CN([C@H](C)CO)C(=O)c2cc(NC(=O)Nc3ccc4c(c3)OCO4)ccc2O1	nt	46	1	nt	nt	nt	nt
COc1ccc(-c2cc(C(F)(F)F)nc(SCC(=O)Nc3cc(F)ccc3C)n2)cc1OC	0	nt	nt	nt	nt	nt	nt
N#CC(C(=Nc1ccccc1)SCc1ccc(Cl)cc1)c1nc2ccccc2[nH]1 (stereo not given)	0	nt	nt	nt	nt	nt	nt
COc1cc(C2c3c(cc(OC)c(O)c3OC)CC(CO)C2CO[C@@H]2O[C@H](CO)[C@@H](O)[C@H](O)[C@H]2O)cc(OC)c1O (stereo not given in full)	-1	nt	nt	nt	nt	nt	nt
CO[C@@H](CN(C)C(=O)Nc1ccc(Cl)cc1)[C@H](C)CN(Cc1ccccc1Cl)[C@@H](C)CO	0	94	0	nt	nt	nt	nt
O=[N+]([O-])c1ccc(OCCCSc2ncccn2)cc1	0	nt	nt	nt	nt	nt	nt
Cc1nn(Cc2c(Cl)cccc2Cl)c(C)c1NC(=O)c1noc2c1CC(C(C)(C)C)CC2 (stereo not given)	0	nt	nt	nt	nt	nt	nt
CNC(=O)C[C@@H]1CC[C@H]2[C@@H](COc3ccc(NC(=O)c4ccc5c(c4)OCO5)cc3C(=O)N2C)O1	nt	111*	-2	-3	-15	-3	-1
C[C@@H]1CN([C@H](C)CO)S(=O)(=O)c2ccc(-c3ccccc3)cc2O[C@H]1CN(C)C(=O)C1CCCCC1	5	44	0	nt	nt	nt	nt
CC(C)CC#Cc1ccc2c(c1)O[C@H](CN(C)Cc1ccc(F)cc1)[C@H](C)CN([C@H](C)CO)S2(=O)=O	-10	66	nt	nt	nt	nt	nt
COc1cc2c(cc1OC)CN(C(=O)CSc1ncnc3sc(C)c(C)c13)CC2	0	nt	nt	nt	nt	nt	nt
O=C(Cc1ccccc1)N1CC[C@@H]2[C@H](CO)Nc3ccc(C#Cc4ccccc4)cc3[C@@H]21	nt	81	-3	nt	nt	nt	nt
COc1cccc(-c2ccc3c(c2)[C@@H]2[C@@H](CCN2S(=O)(=O)c2ccccc2OC)[C@H](CO)N3)c1	nt	76	-2	nt	nt	nt	nt
C[C@@H]1CCCCO[C@@H](CN(C)C(=O)C2CCCCC2)[C@@H](C)CN([C@@H](C)CO)C(=O)c2cc(NS(=O)(=O)c3ccc(Cl)cc3)ccc2O1	-2	93	1	nt	nt	nt	nt

Bioassay records: PubChem BioAssay, Broad Institute
